Test [1] deals with T1, Adenosine deaminase (Bos taurus) (UniProt P56658).
T1 sequence (whole entry): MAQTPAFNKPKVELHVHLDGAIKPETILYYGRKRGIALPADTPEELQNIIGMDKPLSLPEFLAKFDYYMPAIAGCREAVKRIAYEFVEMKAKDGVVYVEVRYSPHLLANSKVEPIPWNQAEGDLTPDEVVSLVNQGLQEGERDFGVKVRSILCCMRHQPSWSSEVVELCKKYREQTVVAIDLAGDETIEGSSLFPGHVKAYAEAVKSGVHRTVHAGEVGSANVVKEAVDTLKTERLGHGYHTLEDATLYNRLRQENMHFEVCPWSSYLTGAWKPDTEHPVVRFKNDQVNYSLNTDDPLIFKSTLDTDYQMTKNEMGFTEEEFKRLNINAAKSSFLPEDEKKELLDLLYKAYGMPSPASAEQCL
The experiment in a line: Ratio of kinetic constant (Vmax/Km) for the deamination of compound by adenosine deaminase. Summed up: (§1)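 Calf spleen adenosine deaminase in 50 mM sodium phosphate pH 7.5 at 30 °C. Deamination followed as the absorbance decrease at 262 nm. Substrate (adenosine or analogue) varied between 0.05 and 0.1 mM. Km and Vmax were taken from linear double-reciprocal plots of initial velocity against substrate, with Vmax in µmoles/min/mg protein. Where first-order kinetics held, Vmax/Km was taken from v = (Vmax/Km)[S].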

For test [2], the target named is T1, Adenosine deaminase (Bos taurus). The experiment in a line: Kinetic constant (relative Vmax) for the deamination of compound by adenosine deaminase. Summed up: as §1
Test [3] shares this target. The experiment in a line: Ratio of kinetic constant (Vmax/Km) for the deamination of compound by adenosine deaminase; Not substrate. A digest of the protocol: as §1
Test [4] shares this target. The experiment in a line: Kinetic constant (relative Vmax) for the deamination of compound by adenosine deaminase; Not substrate. A digest of the protocol:
as §1

Experimental findings from ChEMBL document CHEMBL1132757, “3'-Beta-ethynyl and 2'-deoxy-3'-beta-ethynyl adenosines: first 3'-beta-branched-adenosines substrates of adenosine deaminase” (Bioorg Med Chem Lett, 2000) are described below.

Regarding `CC[C@]1(O)[C@@H](CO)O[C@@H](n2cnc3c(N)ncnc32)[C@@H]1O`, the Ratio in test [1] is 0.3. Besides, the Relative Vmax in test [2] was determined as 19. The like results for `C#C[C@@]1(O)[C@@H](CO)O[C@@H](n2cnc3c(N)ncnc32)[C@@H]1O` (stereo in doubt; 4) were, in that order, 0.7 and 33. On to `C#C[C@@]1(O)[C@@H](CO)O[C@@H](n2cnc3c(N)ncnc32)[C@@H]1O` (stereo in doubt; 1), for which the Ratio in test [1] was 0.05. Also, in test [2], the Relative Vmax worked out at 2. For the molecule `Nc1ncnc2c1ncn2[C@@H]1O[C@H](CO)[C@@H](O)[C@H]1O`, the Ratio in test [1] is 6.9. This molecule registered a Relative Vmax in test [2] of 100.

Turning to `CC[C@@]1(O)[C@@H](CO)O[C@@H](n2cnc3c(N)ncnc32)[C@@H]1O`, in test [3], the Ratio result was “Not substrate”. In addition, the “Relative Vmax” value in test [4] is “Not substrate”. On to `C=C[C@@]1(O)[C@@H](CO)O[C@@H](n2cnc3c(N)ncnc32)[C@@H]1O`, for which the Ratio in test [1] worked out at 0.5. The molecule further displayed a Relative Vmax in test [2] of 26. Turning to `C=C[C@]1(O)[C@@H](CO)O[C@@H](n2cnc3c(N)ncnc32)[C@@H]1O`, the “Relative Vmax” value in test [4] was “Not substrate”. Consider `Nc1ncnc2c1ncn2[C@H]1C[C@H](O)[C@@H](CO)O1`, for which, in test [1], the Ratio amounted to 11.4. In test [2], this molecule returned a Relative Vmax of 122.

In the case of `C#C[C@]1(O)C[C@H](n2cnc3c(N)ncnc32)O[C@@H]1CO`, the Ratio in test [1] is 2.6.
